Measured values taken from ChEMBL document CHEMBL1158355, “Novel pyridazine derivatives: Synthesis and antimicrobial activity evaluation” (2009).

Key:
Format in all cases: functional
Pseudomonas aeruginosa = experiment: Antibacterial activity against Pseudomonas aeruginosa at 20 mg/mL by agar diffusion method
In short: (§1)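 Agar diffusion assay with test solutions at 20 mg/mL in DMSO, run alongside tetracycline as reference. Read-out is the diameter of the inhibition zone in mm, reported as an average.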

Staphylococcus aureus = experiment: Antibacterial activity against Staphylococcus aureus at 20 mg/mL by agar diffusion method; in short: as §1
Escherichia coli = experiment: Antibacterial activity against Escherichia coli at 20 mg/mL by agar diffusion method; in short: as §1
Enterococcus faecalis = experiment: Antibacterial activity against Streptococcus faecalis at 20 mg/mL by agar diffusion method; in short: as §1

| Compound | diameter of the inhibition zone (DIZ) (Pseudomonas aeruginosa) | diameter of the inhibition zone (DIZ) (Staphylococcus aureus) | diameter of the inhibition zone (DIZ) (Escherichia coli) | diameter of the inhibition zone (DIZ) (Enterococcus faecalis) |
| --- | --- | --- | --- | --- |
| COc1ccccc1Cc1cc(-c2ccc(Cl)cc2)n[nH]/c1=N/N=C/c1ccc(OCCOc2ccc(C=O)cc2OC)c(OC)c1 | 13 mm | 12 mm | 13 mm | 12 mm |
| COc1ccccc1Cc1cc(-c2ccccc2)n[nH]/c1=N/N=C/c1ccc(OCCOc2ccc(C=O)cc2)cc1 | 13 mm | 14 mm | 12 mm | 12 mm |
| COc1ccc(-c2cc(Cc3ccccc3OC)/c(=N/N=C/c3ccc(OC(C)=O)c(OC)c3)[nH]n2)cc1 | 12 mm | 14 mm | 15 mm | 13 mm |
| COc1ccc(-c2cc(Cc3ccccc3OC)/c(=N/N=C(\c3ccccc3)c3ccccc3C(=O)O)[nH]n2)cc1 | 17 mm | 18 mm | 16 mm | 17 mm |
| COc1ccc(-c2cc(Cc3ccccc3OC)/c(=N/N=C/c3ccc(O)c(OC)c3)[nH]n2)cc1 | 13 mm | 12 mm | 12 mm | 12 mm |
| COc1ccc(-c2cc(Cc3ccccc3OC)/c(=N/N=C/C(O)C(O)C(O)CO)[nH]n2)cc1 (configuration not stated) | 11 mm | 12 mm | 12 mm | 12 mm |
| COc1ccccc1Cc1cc(-c2ccccc2)n[nH]/c1=N\N=C(C)C | 15 mm | 16 mm | 15 mm | 16 mm |
| COc1ccccc1Cc1cc(-c2ccc(C)cc2)n[nH]/c1=N/N=C/C(OC(C)=O)C(OC(C)=O)C(COC(C)=O)OC(C)=O (configuration not stated) | 12 mm | 13 mm | 13 mm | 13 mm |
| COc1ccccc1Cc1cc(-c2ccc(C)cc2)n[nH]\c1=N/N=C(C)/C(C)=N/N=c1/[nH]nc(-c2ccc(C)cc2)cc1Cc1ccccc1OC | 14 mm | 14 mm | 13 mm | 13 mm |
| COc1ccc(-c2cc(Cc3ccccc3OC)/c(=N\N=C\C(OC(C)=O)C(OC(C)=O)C(OC(C)=O)C(COC(C)=O)OC(C)=O)[nH]n2)cc1 (configuration not stated) | 13 mm | 13 mm | 14 mm | 14 mm |
| COc1ccccc1Cc1cc(-c2ccccc2)n[nH]/c1=N/N=C/c1cc(OC)c(OCCOc2c(OC)cc(C=O)cc2OC)c(OC)c1 | 14 mm | 14 mm | 12 mm | 13 mm |
| COc1ccccc1Cc1cc(-c2ccccc2)n[nH]/c1=N\N=C(c1ccccc1)c1ccccc1 | 13 mm | 13 mm | 12 mm | 13 mm |
| COc1ccc(-c2cc(Cc3ccccc3OC)/c(=N\N=C\c3ccc(OCCOc4ccc(C=O)cc4OC)c(OC)c3)[nH]n2)cc1 | 10 mm | 10 mm | 11 mm | 10 mm |
| COc1ccccc1Cc1cc(-c2ccccc2)n[nH]/c1=N\N=C(/C)c1ccccc1 | 12 mm | 13 mm | 12 mm | 13 mm |
| COc1ccccc1Cc1cc(-c2ccc(Cl)cc2)n[nH]/c1=N\N=C\C(O)C(O)C(O)CO (configuration not stated) | 15 mm | 16 mm | 16 mm | 17 mm |
| COc1ccc(-c2cc(Cc3ccccc3OC)/c(=N/N=C(\C)C(C)=O)[nH]n2)cc1 | 13 mm | 13 mm | 13 mm | 13 mm |
| COc1ccc(-c2cc(Cc3ccccc3OC)/c(=N/N=C/C(O)C(O)C(O)C(O)CO)[nH]n2)cc1 (configuration not stated) | 14 mm | 16 mm | 15 mm | 15 mm |
| CN(C)[C@@H]1C(O)=C(C(N)=O)C(=O)[C@@]2(O)C(O)=C3C(=O)c4c(O)cccc4[C@@](C)(O)[C@H]3C[C@@H]12 [TETRACYCLINE] | 24 mm | 20 mm | 22 mm | 26 mm |
